High-throughput results from PubChem.
A selection: hits, their analogues and other compounds. The true share with any hit is near 1.6%.
UCH37 DUB inh = blocks the human deubiquitinase UCH37; Q9Y5K5; purified proteasome/UCH37, Ub-AMC cleavage fluorescence; inhibition, % (test concentration not listed); 330,000 tested, 0.33% active;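 active = mean inhibition over replicate wells above about 20%, limit read from the data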;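 note: 0% = compound-free wells with enzyme and 100% = wells lacking proteasome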
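Reagent: Ub-AMC substrate; assay system: Proteasome-associated human UCH37 deubiquitinase; controls: no-proteasome and no-compound wells; read-out: % inhibition of Ub-AMC cleavage fluorescence; timing: 30 min preincubation with enzyme, 25 min cleavage at room temperature; signal: AMC fluorescence from Ub-AMC cleavage, excitation 355 nm, emission 460 nm; buffer or medium: Tris-HCl pH 7.4 plus ovalbumin, ATP-MgCl2, DTT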
PAD4 FP inh = inhibitors of human PAD4 | recombinant PAD4, RCA probe fluorescence polarization | Q9UM07 | inhibition, % at 6.36 µM | 330,000 tested, 0.41% active | AID 485272;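 active = percent inhibition above a cutoff equal to the mean of all tested compounds plus 3 SD, cut at about 15% in these data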;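 note: 0% = PAD4 with RCA probe and DMSO and 100% = probe without PAD4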
GSTO1 inh = blocks human GSTO1 in RBBP9 counter-screen. recombinant GSTO1, activity-based probe fluorescence polarization. 300,000 tested, 1.1% active. inhibition, % at 5.96 µM;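 active = inhibition above the campaign mean inhibition plus 3 SD, cut at about 35% in these data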;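 note: 0% = GSTO1-1 with DMSO and 100% = wells lacking GSTO1-1 enzyme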
Target sequence (P78417 whole entry, looked up): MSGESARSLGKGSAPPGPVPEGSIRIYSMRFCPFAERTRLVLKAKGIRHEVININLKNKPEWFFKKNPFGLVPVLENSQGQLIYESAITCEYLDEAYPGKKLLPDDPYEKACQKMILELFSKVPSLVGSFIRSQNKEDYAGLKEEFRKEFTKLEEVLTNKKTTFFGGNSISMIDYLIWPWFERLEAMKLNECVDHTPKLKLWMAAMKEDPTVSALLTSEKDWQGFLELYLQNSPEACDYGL
HKDC1 inh = HKDC1 (human) hexokinase inhibition; Q2TB90; recombinant HKDC1, G6PDH/diaphorase resazurin coupled fluorescence; inhibition, % at 20 µM; 340,000 tested, 0.16% active;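 active = inhibition above about 35% when tested at 20 µM, limit read from the data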;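 note: plate controls were DMSO wells with enzyme for no effect and DMSO wells lacking enzyme for full effect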
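Assay system – recombinant HKDC1 (HK5) hexokinase enzyme, produced in-house · Input – HKDC1 at 5 µg/mL · Reagent – glucose plus 1 mM ATP as hexokinase substrates · Timing – 90 min reaction incubation at room temperature, dark · Measured by – G6PDH/diaphorase-coupled fluorescence, 1 mM NADP, 100 µM resazurin, 525/613 nm · Benchmarks – DMSO-enzyme wells negative, buffer-substituted wells positive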
Fh CTSL1 inh = blocks F. hepatica cathepsin L1 in PFM18AAP counter-screen | AID 1906 | recombinant F. hepatica cathepsin L1, Z-Leu-Arg-MCA fluorescence | inhibition, % at 5.96 µM | 300,000 tested, 0.49% active;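 active = inhibition above the mean of all tested compounds plus 3 SD, set per screening campaign, cut at about 17% in these data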;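 note: 0% = plate median of test compound wells and 100% = 1 µM Z-Phe-Ala-diazomethylketone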
TDP2 inh = TDP2 (human) inhibition, absorbance primary screen | 370,000 tested, 0.34% active | inhibition, % at 12.8 µM | AID 720702 | O95551 | recombinant TDP2, T5PNP hydrolysis, p-nitrophenol absorbance 415 nm;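 active = inhibition above the mean of all tested compounds plus 3 SD, set per campaign, cut at about 25% in these data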;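 note: 0% = DMSO with enzyme and 100% = buffer with substrate but no TDP2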
Target sequence (O95551 whole entry, looked up): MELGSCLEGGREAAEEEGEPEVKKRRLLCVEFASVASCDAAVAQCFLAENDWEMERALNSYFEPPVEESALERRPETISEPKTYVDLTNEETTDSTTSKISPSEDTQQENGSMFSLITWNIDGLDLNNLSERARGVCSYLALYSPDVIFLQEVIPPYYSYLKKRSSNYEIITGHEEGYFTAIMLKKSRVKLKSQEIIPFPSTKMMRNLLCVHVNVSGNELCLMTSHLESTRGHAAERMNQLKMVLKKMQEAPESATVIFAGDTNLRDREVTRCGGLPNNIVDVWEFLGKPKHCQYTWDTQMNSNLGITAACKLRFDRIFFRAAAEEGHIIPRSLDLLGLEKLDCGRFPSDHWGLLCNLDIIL
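Read-out basis: percent inhibition. System: recombinant human TDP2. Buffer or medium: Mg2+-containing Tris-HCl buffer, pH 7.5. Repeats: single replicate. Timing: reaction 2 h, 37 °C. Benchmarks: high control without enzyme, low control DMSO plus TDP2. Probe or stimulus: 5 mM T5PNP. Doses: 12.8 µM only. Measured by: epi absorbance of p-nitrophenol freed from T5PNP by hydrolysis.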
Numbers without * were called inactive; . = no result shown.

SMILES	UCH37 DUB inh	PAD4 FP inh	GSTO1 inh	HKDC1 inh	Fh CTSL1 inh	TDP2 inh
CC(=O)c1ccccc1NS(=O)(=O)c1cccc2nonc12	1	-3	-1	-5	-6	3
COc1ccc2c(c1)C(=O)C(=O)N2CCS(=O)(=O)c1ccccc1	4	1	6	18	1	-4
O=C(NN=Cc1ccccc1OC(F)F)NC1CCCCC1	3	.	.	.	.	.
CC1(C)SC(=S)N(N=Cc2cccnc2)C1N(O)C(=O)NC1CCCCC1 (centres undefined)	4	.	.	.	.	.
Oc1ccccc1C=NNC(=S)NCCc1ccccc1	-2	.	.	.	.	.
COc1cc(C=NNC(=O)c2cccnc2)ccc1OCC(=O)Nc1ccc(C)cc1	-9	.	.	.	.	.
CCOC(=O)N1[C@@H]2C=C(C)[C@@H]2[C@@H]2[C@@H](C)C(=O)N21	2	-5	2	-8	18*	3
COc1ccccc1/C=N/NC(=O)c1ccc(CN2C(=O)c3cccc4cccc2c34)cc1	.	-7	-40	3	18*	9
CCN1CCN(CCCNC(=O)C2CCCN(c3nnc(-n4cccc4)s3)C2)CC1 (centres undefined)	23*	0	3	5	-5	-1
Cc1ccoc1C(=O)NCCNC(=O)c1occc1C	0	4	4	3	-6	-1
O=C(NN=C/C(Br)=C/c1ccccc1)c1ccc([N+](=O)[O-])cc1	2	.	.	.	.	.
O=S(=O)(O)c1ccc(NN=Cc2ccccc2O)cc1	23*	.	.	-6	.	0
COC(=O)CCC/C=C1/SCC(NC(=O)c2ccccc2)C1O (centres undefined)	0	1	9	-4	48*	-5
CC(=O)c1ccc(N2CCN(C(=O)c3ccc(Cn4c(=S)[nH]c5ccc(N6CCOCC6)cc5c4=O)cc3)CC2)cc1	-59	-1	35*	-2	9	-7
O=C(NCc1ccco1)/C(=C/c1ccco1)NC(=O)c1ccc(Br)o1	2	-3	-1	-1	17*	6
COc1ccc(/C=C2\SC(=O)N(CC(=O)NNC(=O)c3ccccc3O)C2=O)cc1OC	.	2	38*	-10	0	1
CC(=NNC(=O)c1ccc(N(C)C)cc1)c1ccc(C)cc1C	7	.	.	.	.	.
COC(=O)c1cc(O)c(O)c(O)c1	4	5	47*	-5	6	-3
Cc1c(C(=O)O)oc2ccc(S(=O)(=O)NCCC3=CCCCC3)cc12	5	-2	37*	24	1	-2
COc1ccc(NC(=O)Nc2ccccc2OC)cc1	-2	7	2	-7	-2	2
COc1ccccc1CNS(=O)(=O)c1cc(CN2C(=O)c3cccnc3C2=O)ccc1OC	0	1	4	-1	1	13
CN=c1sc2c(n1C)C(=O)c1ccccc1C2=O	.	.	.	24	.	35*
COc1cc(C=NNC(=O)CN(CCc2ccccc2)S(=O)(=O)c2ccc(NC(C)=O)cc2)cc(OC)c1OC	2	.	.	.	.	.
CCOC(=O)C1C(=NO)CC(C)(O)C(C(=O)OCC)C1c1ccc(N(C)C)cc1 (centres undefined)	-1	.	.	.	.	.
COc1[nH]c(/N=C/c2ccccc2)c(C#N)c1C#N	.	13	35*	14	-3	7
SMILES	UCH37 DUB inh	PAD4 FP inh	GSTO1 inh	HKDC1 inh	Fh CTSL1 inh	TDP2 inh
O=C(Nc1cccc(Cl)c1)c1ccccc1	0	1	-1	-3	-1	5
O=C(CCl)N(C/C=C/c1ccccc1)c1ccc2c(c1)OCCO2	0	-1	93*	28	10	11
Cn1cccc1C=NNC(=O)CNc1ccc2ccccc2c1	3	.	.	.	.	.
COc1cccc(NC(=S)NN=C2CCC(C(C)(C)C)CC2)c1 (centres undefined)	0	-4	2	-17	20*	2
O=C(COC(=O)c1ccc[nH]c1=O)NCCc1ccc(Cl)cc1Cl	-1	-3	-1	-7	18*	3
O=C(O)CCCc1nc(-c2ccc(Cl)cc2)no1	4	0	6	-2	1	-9
COc1ccc(/C=C2/C(=O)N(c3c(F)c(F)c(F)c(F)c3F)N=C2C)cc1	1	-9	-6	0	1	23
COc1ccc(C=Nn2cncn2)cc1Cn1cc([N+](=O)[O-])cn1	3	.	.	.	.	.
CCC(C)c1ccc(OCCn2cc(C=NNC(=O)CSc3nnc(C)s3)c3ccccc32)cc1 (centres undefined)	2	.	.	.	.	.
OCCN1CCN(CC#CCn2c3ccccc3c3ccccc32)CC1	23*	0	6	-3	-4	-7
CC(=O)N1CC=CC1(CC(C)C)C(=O)NCc1cc(F)cc(C(F)(F)F)c1 (centres undefined)	3	0	-2	-4	55*	-12
COc1ccc(CCNC(=O)CCCCC(=O)NCCc2ccc(OC)c(OC)c2)cc1OC	3	2	-2	-3	-4	9
Cc1ccc(C2=N/C(=C\c3c(C)nn(-c4ccccc4)c3N3CCCC3)C(=O)O2)cc1	3	0	5	17	55*	-10
CC(C)C[C@H](NC(=O)N1CC(=O)Nc2ccccc21)C(=O)N[C@H](Cc1c[nH]c2ccccc12)C(=O)O	3	-1	1	-2	38*	6
O=C(NN=Cc1ccc(COc2ccc(Br)cc2)o1)c1ccco1	2	.	.	.	.	.
Cc1c(NS(=O)(=O)c2cc(C(=O)NCCN(C)C)ccc2Cl)c(=O)n(-c2ccccc2)n1C	0	3	37*	4	-7	-14
COc1ccc(C(=O)ON=C(c2ccccc2)c2ccncc2)cc1OC	1	.	.	.	.	.
O=C(COc1ccccc1)NN=Cc1sc(=O)n(Cc2cccc(C(=O)O)c2)c1Cl	8	.	.	.	.	.
Cc1ccc(C=NOC(=O)c2nn(C)cc2Cl)cc1	4	.	.	.	.	.
COc1cc(/C=N/NC(N)=S)ccc1OC(=O)c1ccc(C)cc1	.	1	9	-2	66*	-8
O=C(CCN1C(=O)C2CC=CCC2C1=O)Nc1cc(C(F)(F)F)ccc1N1CCCC1 (centres undefined)	6	1	36*	-3	11	4
